Active and inactive are the calls of the source. No cut-off for these calls is given here.
Legend:
[1] = molecular target: T1, Androgen receptor/Baculoviral IAP repeat-containing protein 2 (Homo sapiens, UniProt P10275+Q13490); assay: Induction of AR/cIAP1 interaction in human 22Rv1 cells assessed as ubiquitin proteasome system mediated androgen receptor protein degradation at 1 to 3 uM after 6 hrs by Western blot analysis; format: cell-based
Outline: (§1)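 22Rv1 cells were treated with compound, or with separate ligands (30 μM or 3 μM each), for 6 h. Lysates in SDS buffer (0.1 M Tris pH 8.0, 1% SDS) were normalized by BCA, run on SDS-PAGE and immunoblotted. AR/GAPDH ratio was normalized to vehicle as 100. DC50 is the concentration giving 50% AR reduction; means ± SD, n = 3; t-test against vehicle.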

VCaP [2] = assay: Induction of apoptosis in human VCaP cells assessed as increase in cleaved PARP levels at 1 to 3 uM after 24 hrs by Western blot method; format: functional, cell-based
Outline: (§2)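 VCaP cells were treated 24 h with compound, or with 3 μM compound plus graded pan-caspase inhibitor. Cleaved caspase-3 and cleaved PARP were detected by Western blot of SDS lysates normalized by BCA.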

[3] = molecular target: T1, Androgen receptor/Baculoviral IAP repeat-containing protein 2; assay: Induction of AR/cIAP1 interaction in human VCaP cells assessed as ubiquitin proteasome system mediated androgen receptor protein degradation at 3 uM in presence of proteasome inhibitor MG132 after 6 hrs by Western blot analysis; format: cell-based
Outline: (§3)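 22Rv1 or VCaP cells were given 3 μM degrader with or without 10 μM proteasome inhibitor over a time course. AR was detected by Western blot (SDS lysis, BCA normalization) and AR/GAPDH was normalized to vehicle as 100. Means ± SD, n = 3.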

VCaP [4] = assay: Induction of apoptosis in human VCaP cells assessed as increase in cleaved PARP levels at 3 uM in presence of proteasome inhibitor MG132 after 9 hrs by Western blot method; format: functional, cell-based
Outline: (§4)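 VCaP cells were incubated 9 h with 3 μM compound and/or 10 μM proteasome inhibitor. Apoptotic markers were assessed by Western blot.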

VCaP [5] = assay: Induction of apoptosis in human VCaP cells assessed as viable cells at 3 uM after 24 hrs by Annexin V-FITC/propidium iodide staining-based flow cytometry (reference value: 98.9%); format: functional; conditions: read-out: Activity
VCaP [6] = assay: Induction of apoptosis in human VCaP cells assessed as caspase-3 activation at 1 to 3 uM in presence of pan-caspase inhibitor zVAD-FMK after 24 hrs by Western blot analysis; format: functional, cell-based; outline: as §2
HT-1080 [7] = assay: Cytotoxicity against human HT1080 cells at 100 uM after 6 hrs by WST-8 assay; format: functional, cell-based
Outline: (§5)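 WST-8 viability read at 450 nm after 6 h exposure to 100 μM compound. Reagent incubated 0.5 h at 37 °C. A549 and PC-3 were kept in RPMI-1640 + 10% FBS; HT1080 in DMEM + 10% FBS.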

VCaP [8] = assay: Induction of morphological changes in human VCaP cells at 3 uM after 24 hrs by phase contrast microscopic analysis; format: functional, cell-based
Outline: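 VCaP cells were treated 24 h with 3 μM compound and imaged by phase-contrast microscopy.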

[9] = molecular target: T1, Androgen receptor/Baculoviral IAP repeat-containing protein 2; assay: Induction of AR/cIAP1 interaction in human 22Rv1 cells assessed as ubiquitin proteasome system mediated androgen receptor protein degradation at 3 uM in presence of proteasome inhibitor MG132 after 6 hrs by Western blot analysis; format: cell-based; outline: as §3
HT-1080 [10] = assay: Cytotoxicity against human HT1080 cells at 3 uM after 48 hrs by WST-8 assay; format: functional, cell-based
Outline: (§6)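 Seeded at 5 × 10^3 cells/well; compound added after 24 h and incubated 48 h. WST-8 reagent then added for 0.5 h at 37 °C, 5% CO2, with absorbance read at 450 nm. A549, PC-3, LNCaP and VCaP were kept in RPMI-1640 + 10% FBS; HT1080 in DMEM + 10% FBS. Means ± SD, n = 3; Student's t-test against vehicle.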

[11] = molecular target: T1, Androgen receptor/Baculoviral IAP repeat-containing protein 2; assay: Induction of AR/cIAP1 interaction in human VCaP cells assessed as ubiquitin proteasome system mediated androgen receptor protein degradation by measuring reduction in DHT-stimulated NKX3.1 mRNA expression at 3 uM after 24 hrs by qPCR analysis; format: cell-based
Outline: (§7)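 VCaP cells were held 2 days in phenol red-free RPMI + 5% charcoal-stripped FBS, then given 1 nM DHT with or without 3 μM compound for 24 h. RNA was isolated and cDNA made from 1 μg with oligo-dT. qPCR used the comparative Ct method, with values relative to vehicle = 1. Means ± SD, n = 3.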

LNCaP = assay: Cytotoxicity against human LNCAP cells expressing androgen receptor at 3 uM after 48 hrs by WST-8 assay; format: functional, cell-based; outline: as §6
VCaP [12] = assay: Induction of apoptosis in human VCaP cells assessed as late apoptotic cells at 3 uM in presence of pan-caspase inhibitor zVAD-FMK after 24 hrs by Annexin V-FITC/propidium iodide staining-based flow cytometry (reference value: 0.1%); format: functional
VCaP [13] = assay: Induction of apoptosis in human VCaP cells assessed as caspase-3 activation at 3 uM in presence of proteasome inhibitor MG132 after 9 hrs by Western blot method; format: functional, cell-based; outline: as §4
PC-3 [14] = assay: Cytotoxicity against human PC3 cells at 3 uM after 48 hrs by WST-8 assay; format: functional, cell-based; outline: as §6
PC-3 [15] = assay: Cytotoxicity against human PC3 cells at 100 uM after 6 hrs by WST-8 assay; format: functional, cell-based; outline: as §5
[16] = molecular target: T1, Androgen receptor/Baculoviral IAP repeat-containing protein 2; assay: Induction of AR/cIAP1 interaction in human 22Rv1 cells assessed as ubiquitin proteasome system mediated androgen receptor protein degradation at 3 uM after 6 hrs by Western blot analysis; format: cell-based; outline: as §1
[17] = molecular target: T1, Androgen receptor/Baculoviral IAP repeat-containing protein 2; assay: Induction of AR/cIAP1 interaction in human VCaP cells assessed as ubiquitin proteasome system mediated androgen receptor protein degradation by measuring reduction in DHT-stimulated KLK2 mRNA expression at 3 uM after 24 hrs by qPCR analysis; format: cell-based; outline: as §7
VCaP [18] = assay: Induction of apoptosis in human VCaP cells assessed as viable cells at 3 uM in presence of pan-caspase inhibitor zVAD-FMK after 24 hrs by Annexin V-FITC/propidium iodide staining-based flow cytometry (reference value: 98.9%); format: functional; conditions: read-out: Activity
VCaP [19] = assay: Induction of apoptosis in human VCaP cells assessed as late apoptotic cells at 3 uM after 24 hrs by Annexin V-FITC/propidium iodide staining-based flow cytometry (reference value: 0.1%); format: functional
VCaP [20] = assay: Induction of apoptosis in human VCaP cells assessed as increase in cleaved PARP levels at 1 to 3 uM in presence of pan-caspase inhibitor zVAD-FMK after 24 hrs by Western blot analysis; format: functional, cell-based; outline: as §2
[21] = molecular target: T1, Androgen receptor/Baculoviral IAP repeat-containing protein 2; assay: Induction of AR/cIAP1 interaction in human 22Rv1 cells assessed as ubiquitin proteasome system mediated androgen receptor protein degradation at 3 uM by Western blot analysis; format: cell-based; conditions: TDE = time-dependent effect; outline: as §1
[22] = molecular target: T1, Androgen receptor/Baculoviral IAP repeat-containing protein 2; assay: Induction of AR/cIAP1 interaction in human VCaP cells assessed as ubiquitin proteasome system mediated androgen receptor protein degradation by measuring reduction in DHT-stimulated TMPRSS2 mRNA expression at 3 uM after 24 hrs by qPCR analysis; format: cell-based; outline: as §7
[23] = molecular target: T1, Androgen receptor/Baculoviral IAP repeat-containing protein 2; assay: Induction of AR/cIAP1 interaction in human VCaP cells assessed as ubiquitin proteasome system mediated androgen receptor protein degradation by measuring reduction in DHT-stimulated PSA mRNA expression at 3 uM after 24 hrs by qPCR analysis; format: cell-based; outline: as §7
VCaP [24] = assay: Cytotoxicity against human VCaP cells at 3 uM after 48 hrs by WST-8 assay; format: functional, cell-based; outline: as §6
VCaP [25] = assay: Induction of apoptosis in human VCaP cells assessed as necrotic cells at 3 uM in presence of pan-caspase inhibitor zVAD-FMK after 24 hrs by Annexin V-FITC/propidium iodide staining-based flow cytometry (reference value: 0.5%); format: functional
VCaP [26] = assay: Induction of apoptosis in human VCaP cells assessed as caspase-3 activation at 1 to 3 uM after 24 hrs by Western blot analysis; format: functional, cell-based; outline: as §2
VCaP [27] = assay: Induction of apoptosis in human VCaP cells assessed as necrotic cells at 3 uM after 24 hrs by Annexin V-FITC/propidium iodide staining-based flow cytometry (reference value: 0.5%); format: functional
A549 [28] = assay: Cytotoxicity against human A549 cells at 3 uM after 48 hrs by WST-8 assay; format: functional, cell-based; outline: as §6
VCaP [29] = assay: Induction of apoptosis in human VCaP cells assessed as early apoptotic cells at 3 uM in presence of pan-caspase inhibitor zVAD-FMK after 24 hrs by Annexin V-FITC/propidium iodide staining-based flow cytometry (reference value: 0.5%); format: functional
VCaP [30] = assay: Induction of apoptosis in human VCaP cells assessed as early apoptotic cells at 3 uM after 24 hrs by Annexin V-FITC/propidium iodide staining-based flow cytometry (reference value: 0.5%); format: functional
A549 [31] = assay: Cytotoxicity against human A549 cells at 100 uM after 6 hrs by WST-8 assay; format: functional, cell-based; outline: as §5

T1 sequence (P10275 whole entry, looked up): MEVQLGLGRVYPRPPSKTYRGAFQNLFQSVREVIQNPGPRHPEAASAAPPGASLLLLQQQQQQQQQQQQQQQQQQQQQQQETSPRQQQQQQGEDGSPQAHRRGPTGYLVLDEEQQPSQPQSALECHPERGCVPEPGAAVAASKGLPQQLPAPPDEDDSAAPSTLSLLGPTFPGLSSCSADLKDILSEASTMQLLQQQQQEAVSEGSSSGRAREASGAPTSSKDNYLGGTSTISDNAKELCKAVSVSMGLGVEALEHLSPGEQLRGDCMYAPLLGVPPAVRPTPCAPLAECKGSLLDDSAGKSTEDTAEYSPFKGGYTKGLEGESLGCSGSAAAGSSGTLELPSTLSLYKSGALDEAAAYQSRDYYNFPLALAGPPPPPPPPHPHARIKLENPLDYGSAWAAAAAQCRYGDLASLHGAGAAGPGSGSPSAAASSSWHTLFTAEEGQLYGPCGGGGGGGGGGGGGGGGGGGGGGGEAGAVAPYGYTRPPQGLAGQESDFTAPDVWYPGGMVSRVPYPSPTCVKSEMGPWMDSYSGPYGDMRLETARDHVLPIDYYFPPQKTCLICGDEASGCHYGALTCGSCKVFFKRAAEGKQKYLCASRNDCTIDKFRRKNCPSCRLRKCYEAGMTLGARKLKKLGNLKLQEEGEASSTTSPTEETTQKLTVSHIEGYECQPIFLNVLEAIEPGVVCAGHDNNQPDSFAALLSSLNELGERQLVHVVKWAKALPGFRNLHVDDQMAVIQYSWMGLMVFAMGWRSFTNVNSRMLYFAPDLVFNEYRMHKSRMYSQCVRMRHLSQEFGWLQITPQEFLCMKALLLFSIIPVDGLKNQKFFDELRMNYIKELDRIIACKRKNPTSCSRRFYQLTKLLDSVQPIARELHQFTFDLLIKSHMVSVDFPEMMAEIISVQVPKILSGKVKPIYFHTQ
T1 sequence (Q13490 whole entry, looked up): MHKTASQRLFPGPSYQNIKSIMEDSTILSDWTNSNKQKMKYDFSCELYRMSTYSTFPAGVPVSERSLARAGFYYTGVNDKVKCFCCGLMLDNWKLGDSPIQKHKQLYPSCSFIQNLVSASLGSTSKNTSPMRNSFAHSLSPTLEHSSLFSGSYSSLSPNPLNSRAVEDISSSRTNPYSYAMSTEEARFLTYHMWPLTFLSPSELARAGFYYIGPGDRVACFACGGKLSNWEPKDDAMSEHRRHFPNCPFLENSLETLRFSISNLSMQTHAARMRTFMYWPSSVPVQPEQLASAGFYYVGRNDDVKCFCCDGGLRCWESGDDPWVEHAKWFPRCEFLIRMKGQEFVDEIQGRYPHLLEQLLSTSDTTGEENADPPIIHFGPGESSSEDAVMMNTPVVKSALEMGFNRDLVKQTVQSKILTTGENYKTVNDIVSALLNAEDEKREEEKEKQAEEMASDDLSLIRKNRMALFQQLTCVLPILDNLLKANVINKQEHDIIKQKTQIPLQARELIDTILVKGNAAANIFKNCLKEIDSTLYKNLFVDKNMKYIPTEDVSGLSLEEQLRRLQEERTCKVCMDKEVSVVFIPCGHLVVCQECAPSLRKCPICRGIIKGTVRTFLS

Activity [1]: Active | Activity [3]: inactive | Activity [9]: inactive | Activity [11]: Active | Activity [16]: Active | Activity [17]: Active | Activity [21]: Tde | Activity [22]: Active | Activity [23]: Active
Compound: CN[C@@H](C)C(=O)N[C@H](C(=O)N1CCC[C@H]1c1nc(C(=O)c2cccc(OCCOCCOCCOCCOc3ccc(Cn4c(C)c(C#N)c(-c5ccc(C#N)cc5)c4C)cc3)c2)cs1)C1CCCCC1
Activity (VCaP [2]): Active | Activity (VCaP [4]): inactive | viability at 3 µM (VCaP [5]): 87.7% | Activity (VCaP [6]): inactive | Activity (HT-1080 [7]): Active | Activity (VCaP [8]): Active | Activity (HT-1080 [10]): inactive | Activity (LNCaP): Active | Activity (VCaP [12]): 0.6% | Activity (VCaP [13]): inactive | Activity (PC-3 [14]): inactive | Activity (PC-3 [15]): Active | viability at 3 µM (VCaP [18]): 96.8% | Activity (VCaP [19]): 0.4% | Activity (VCaP [20]): inactive | Activity (VCaP [24]): Active | Activity (VCaP [25]): 1.1% | Activity (VCaP [26]): Active | Activity (VCaP [27]): 0.3% | Activity (A549 [28]): inactive | Activity (VCaP [29]): 1.5% | Activity (VCaP [30]): 11.6% | Activity (A549 [31]): Active

Source: ChEMBL document CHEMBL4219028, “Development of Protein Degradation Inducers of Androgen Receptor by Conjugation of Androgen Receptor Ligands and Inhibitor of Apoptosis Protein Ligands” (J Med Chem, 2018)
